Here are results for 23 molecules from ChEMBL document CHEMBL4017499, “The Discovery of Novel Antimalarial Aminoxadiazoles as a Promising Nonendoperoxide Scaffold” (J Med Chem, 2017).

For data set [1], the system named is Plasma. Nature of the data set: Drug level in Swiss CD1 mouse plasma treated with 5-(3-(Pyridin-3-yl)-5-(trifluoromethyl)phenyl)-N-(4-(pyrrolidin-1-ylmethyl)phenyl)-1,3,4-oxadiazol-2-amine at 500 mg/kg, po by HPLC analysis. The format is ADME, organism-based. The following applies: in vivo. In short, it runs like this: (§1)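 Mice given high oral doses (250/300 and 500 mg/kg); plasma analysed by HPLC for parent compound and breakdown products, expressed as percentage levels.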

A further data set has as its system Liver. Nature of the data set: Intrinsic clearance in human liver microsomes at 0.5 uM up to 45 mins in presence of NADPH by HPLC-MS/MS analysis. Format: ADME, microsome. Particulars: 0.75 h.
In data set [2] the test system is Plasmodium falciparum. Description: Antiplasmodial activity against Plasmodium falciparum 3D7A infected in red blood cells preincubated for 24 hrs followed by [3H]-hypoxanthine addition measured after 24 hrs by scintillation counting. The format is functional, cell-based. Put shortly: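 Whole-cell growth assay on sensitive P. falciparum strain 3D7A by [3H]hypoxanthine incorporation; two or three independent biological replicates per value.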

The subject of data set [3] is Plasmodium falciparum. Description: Antimalarial activity against Plasmodium falciparum 3D7 0087/N9 infected in po dosed SCID mouse assessed as reduction in parasitemia administered 3 days post infection dosed once a day for four consecutive days measured after 7 days. The format is functional. Particulars: 3D7 0087/N9, po. Put shortly: (§2)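 SCID mice engrafted with human parasite P. falciparum Pf 3D70087/N9; oral dosing started 3 days after infection, once daily for four consecutive days; parasitemia compared with untreated controls.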

Data set [4] deals with Plasmodium falciparum. Description: Antimalarial activity against Plasmodium falciparum 3D7 0087/N9 infected in po dosed mouse assessed as average daily exposure in whole blood required to reduce parasitemia administered 3 days post infection dosed once a day for four consecutive days measured 7 days post dose. Format: functional, organism-based.
Data set [5] can be described thus: Solubility of the compound in fasted state stimulated intestinal fluid at pH 6.5 by HPLC analysis. The following applies: fasted state simulated intestinal fluid. The format is physicochemical. In short, it runs like this: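 Solubility measured in fasted state simulated intestinal fluid, pH 6.5.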
Data set [6] relates to Plasma. Nature of the data set: Drug level in Swiss CD1 mouse plasma treated with 5-([3,4'-Bipyridin]-2'-yl)-N-(4-(pyrrolidin-1-ylmethyl)phenyl)-1,3,4-oxadiazol-2-amine at 500 mg/kg, po by HPLC analysis. Format: ADME, organism-based. The following applies: in vivo. Put shortly: as §1
Data set [7] in a line: Lipophilicity, log D of compound at pH 7.4 by chromatographic method. The format is physicochemical. Particulars: buffer.
For data set [8], the system named is Plasmodium falciparum. Nature of the data set: Antimalarial activity against Plasmodium falciparum 3D7 0087/N9 infected in SCID mouse assessed as reduction in parasitemia at 67 mg/kg, po administered 3 days post infection dosed once a day for four consecutive days measured 7 days post dose. The format is functional, organism-based. Put shortly: as §2

Structures are written as SMILES. In brackets after ≈: the same amount, converted by molar mass. Activity calls are given as the source filed them. The calls are words filed in the database; no cut-off is given here. A value given as a limit tells only on which side of the number the result lay.

As to `O=C(NNC(=O)c1cc(-c2cccnc2)cc(C(F)(F)F)c1)Nc1ccc(CN2CCCC2)cc1`, the Drug metabolism result with Plasma [1] is on record as “Metabolite_Detected”. On to `c1ccc(Nc2nnc(-c3cccc(-c4cccnc4)c3)o2)cc1`, for which the intrinsic clearance in the data set with Liver came to 1.8 mL/min/g. Besides, in the data set with Plasmodium falciparum [2], the midpoint of inhibition, the IC50, lay at 1700 nM.

Regarding `CN1CCc2ccc(Nc3nnc(-c4cccc(-c5cccnc5)c4)o3)cc2C1`, in the data set on Liver, the intrinsic clearance stood at 1.8 mL/min/g. The same molecule yielded an IC50 in the data set on Plasmodium falciparum [2] of 100 nM. For `CN1CCc2ccc(Nc3nnc(-c4cc(OC(F)(F)F)cc(-c5cccnc5)c4)o3)cc2C1` the same measures were less than 0.5 mL/min/g and 220 nM. Consider `Clc1cccc(Nc2nnc(-c3cccc(-c4cccnc4)c3)o2)c1`, for which, in the data set with Liver, the intrinsic clearance came out at 3.7 mL/min/g. Besides, half-maximal inhibition with Plasmodium falciparum [2] (IC50) was put at 5530 nM. With `CN1CCc2ccc(Nc3nnc(-c4cc(-c5cccnc5)ccn4)o3)cc2C1`, in the data set with Liver, the intrinsic clearance is less than 0.5 mL/min/g. The ED90 with Plasmodium falciparum [3] was determined as 33.8 mg/kg. Further, 200 nM corresponded to half-maximal inhibition in the data set on Plasmodium falciparum [2] (IC50). Further, in the data set with Plasmodium falciparum [4], the AUCED90 came out at 1.4 µg.hr/ml/day. The amount in solution in data set [5] (solubility) came to 390 µg/mL (≈ 1010 µM).

On to `CN1CCc2ccc(Nc3nnc(-c4cc(-c5cccnc5)ccc4F)o3)cc2C1`, for which, in the data set with Liver, the intrinsic clearance was 2.9 mL/min/g. This molecule registered an IC50 with Plasmodium falciparum [2] of 50 nM.

The molecule `CN1CCc2ccc(Nc3nnc(-c4ccnc(-c5cccnc5)c4)o3)cc2C1` returned an IC50 in the data set with Plasmodium falciparum [2] of 70 nM. Same read-out and setting: the result for `CN1CCc2ncc(Nc3nnc(-c4cccc(-c5cccnc5)c4)o3)cc2C1` reads 20 nM.

Take `CN1CCc2ccc(Nc3nnc(-c4cc(F)cc(-c5cccnc5)c4)o3)cc2C1`: the intrinsic clearance in the data set with Liver is less than 0.5 mL/min/g. This molecule came in with an IC50 with Plasmodium falciparum [2] of 50 nM.

For the molecule `CN1Cc2ccc(Nc3nnc(-c4cccc(-c5cccnc5)c4)o3)cc2C1`, in the data set with Liver, the intrinsic clearance came to 5.1 mL/min/g. This molecule displayed an IC50 in the data set on Plasmodium falciparum [2] of 70 nM.

On to `O=C(NNC(=O)c1cc(-c2cccnc2)ccn1)Nc1ccc(CN2CCCC2)cc1`, for which the Drug metabolism result in the data set on Plasma [6] was “Metabolite_Detected”. Regarding `CN1CCc2ccc(Nc3nnc(-c4ccc(F)c(-c5cccnc5)c4)o3)cc2C1`, in the data set with Liver, the intrinsic clearance turned out to be 2.2 mL/min/g. Half-maximal inhibition in the data set with Plasmodium falciparum [2] (IC50) was put at 480 nM. Consider `CN(C)Cc1ccc(Nc2nnc(-c3cc(-c4cccnc4)cc(C(F)(F)F)c3)o2)cn1`, for which, in data set [7], the chromatographic logD turned out to be 2.9. Also, the IC50 in the data set on Plasmodium falciparum [2] was 90 nM. In the case of `FC(F)(F)c1cccc(Nc2nnc(-c3cccc(-c4cccnc4)c3)o2)c1`, the intrinsic clearance with Liver was 3.3 mL/min/g. Also, the IC50 in the data set on Plasmodium falciparum [2] is 690 nM. Regarding `O=C(O)c1cc(-c2cccnc2)cc(C(F)(F)F)c1`, the Drug metabolism entry in the data set with Plasma [1] is recorded as “Metabolite_Detected”.

On to `O=C(O)c1cc(-c2cccnc2)ccn1`, for which, in the data set on Plasma [6], the Drug metabolism entry is given as “Metabolite_Detected”. `CN1CCc2ccc(Nc3nnc(-c4cccc(-c5cccnc5)n4)o3)cc2C1`: the IC50 in the data set on Plasmodium falciparum [2] was 1900 nM. `CN1CCc2ccc(Nc3nnc(-c4cncc(-c5cccnc5)c4)o3)cc2C1`: the intrinsic clearance in the data set on Liver was 1.45 mL/min/g. Further, the midpoint of inhibition with Plasmodium falciparum [2], the IC50, lay at 30 nM. Taken in the same sequence, the figures for `CN1CCCc2ccc(Nc3nnc(-c4cccc(-c5cccnc5)c4)o3)cc2C1` were 9.3 mL/min/g and 660 nM. Consider `CN1CCc2ccc(Nc3nnc(-c4cccc(-c5cccnc5)c4)o3)nc2C1`, for which the IC50 in the data set on Plasmodium falciparum [2] was 130 nM. In turn, `CN1CCc2ncc(Nc3nnc(-c4cc(-c5cccnc5)cc(C(F)(F)F)c4)o3)cc2C1` registered an IC50 in the data set with Plasmodium falciparum [2] of 30 nM. Also, the result in the data set on Plasmodium falciparum [8] was inactive. Besides, the concentration in solution in data set [5] (solubility) came to 68 µg/mL (≈ 150 µM). As to `CN(C)Cc1ccc(Nc2nnc(-c3cccc(-c4cccnc4)c3)o2)cc1`, inhibition with Plasmodium falciparum [2] was half-maximal at 30 nM (IC50).
